The target in one assay is P2Y purinoceptor 1 (Meleagris gallopavo, UniProt P49652). The assay is described as follows: Compounds was tested for its ability to stimulate phospholipase C activity at the P2Y purinoceptor 1 in turkey erythrocyte membranes. The assay is classed as cell membranes. In a few lines: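 Turkey erythrocytes labeled 18–24 h at 37 °C with 2-[3H]myo-inositol in inositol-free DMEM; membranes from hypotonic lysis; PLC assay at pH 7.0 with […] and varying nucleotide concentrations, 5 min at 30 °C; total [3H]inositol phosphates by ion-exchange chromatography; EC50 from four-parameter logistic fit, ≥3 experiments on different membrane preparations, duplicate assays.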

The species entered for assay [1] is Rattus norvegicus. Put plainly: Amplitude of the [Ca++]i Transient evoked by 10 uM ATP, AMP and the compound in rat Astrocytes, expressed as (F340 nm/F380 nm). The class given is functional. In a few lines:
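Primary astrocyte-enriched cultures from newborn Wistar rat whole brain, used on days 6–11 in culture; fura-2/AM (2 μM, 30 min, 37 °C, HEPES-buffered saline pH 7.4) loading; superfusion at 37 °C, 30-s stimulation at 10 μM; single-cell 340/380 nm ratio imaging; maximal Δ F340/F380, mean ± SEM, n = single cells.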

The species named for assay [2] is Rattus norvegicus. Put plainly: Amplitude of the [Ca++]i Transient evoked by 10 uM ATP, AMP and the compound in NG108-15 Neuroblastoma x Glioma Hybrid cells. The class given is functional. In a few lines:
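NG108-15 cells (passage 24–40) grown on glass coverslips 3–7 days (20–80% confluency), loaded 30 min at 37 °C with 2 μM fura-2/AM in HEPES-buffered saline pH 7.4, superfused at 37 °C; 30-s agonist application at 10 μM; single-cell imaging, alternate 340/380 nm excitation, emission >510 nm; amplitude as Δ F340/F380 ratio, mean ± SEM over n single cells.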

P2Y purinoceptor 1, sequence (P49652 whole entry): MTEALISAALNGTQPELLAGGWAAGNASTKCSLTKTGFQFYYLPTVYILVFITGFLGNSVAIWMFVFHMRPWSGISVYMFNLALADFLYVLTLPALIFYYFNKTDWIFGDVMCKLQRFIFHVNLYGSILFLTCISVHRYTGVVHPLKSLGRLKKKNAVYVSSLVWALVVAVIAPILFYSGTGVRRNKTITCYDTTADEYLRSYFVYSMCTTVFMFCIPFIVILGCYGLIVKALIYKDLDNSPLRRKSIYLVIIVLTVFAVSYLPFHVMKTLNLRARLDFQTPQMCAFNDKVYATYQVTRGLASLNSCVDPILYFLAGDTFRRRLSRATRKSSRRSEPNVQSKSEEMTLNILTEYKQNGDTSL

For the compound `CCCCSc1nc2c(N)ncnc2n1[C@@H]1O[C@H](COP(=O)(O)OP(=O)(O)OP(=O)(O)O)[C@@H](O)[C@H]1O`, on P2Y purinoceptor 1, it took 10000 nM to reach a half-maximal effect (EC50).

For the compound `CCCCNc1nc2c(N)ncnc2n1[C@@H]1O[C@H](COP(=O)(O)OP(=O)(O)OP(=O)(O)O)[C@@H](O)[C@H]1O`, on P2Y purinoceptor 1, a half-maximal effect (EC50) was put at 51000 nM.

As to `CCCCOc1nc2c(N)ncnc2n1[C@@H]1O[C@H](COP(=O)(O)OP(=O)(O)OP(=O)(O)O)[C@@H](O)[C@H]1O`, at P2Y purinoceptor 1, the EC50 (commonly the concentration at which the effect is half-maximal) amounted to 5710 nM.

`CCCCSc1nc(N)c2ncn(C3O[C@H](COP(=O)([O-])[O-])[C@@H](O)[C@H]3O)c2n1.[Na+].[Na+]` (stereo partly drawn) came in with an Activity in the assay filed under Rattus norvegicus [1] of 0.28.

`CCCCSc1nc(N)c2ncn([C@@H]3O[C@H](COP(=O)([O-])OP(=O)([O-])OP(=O)([O-])[O-])[C@@H](O)[C@H]3O)c2n1.[Na+].[Na+].[Na+].[Na+]`: the Activity in the assay listed under Rattus norvegicus [2] is on record as 0.23; in the assay filed under Rattus norvegicus [1], 0.9. The EC50 at P2Y purinoceptor 1 was 18 nM.

In the case of `CCCCOc1nc(N)c2ncn([C@@H]3O[C@H](COP(=O)([O-])OP(=O)([O-])OP(=O)([O-])[O-])[C@@H](O)[C@H]3O)c2n1.[Na+].[Na+].[Na+].[Na+]`, the values for the Activity in the assay listed under Rattus norvegicus [2] and in the assay listed under Rattus norvegicus [1] were 0.06 and 0.63, respectively. Also, at P2Y purinoceptor 1, it took 88 nM to reach a half-maximal effect (EC50).

As to `CCCCNc1nc(N)c2ncn([C@@H]3O[C@H](COP(=O)([O-])OP(=O)([O-])OP(=O)([O-])[O-])[C@@H](O)[C@H]3O)c2n1.[Na+].[Na+].[Na+].[Na+]`, the Activity in the assay listed under Rattus norvegicus [2] is 0.05; in the assay filed under Rattus norvegicus [1], 0.89. The EC50 at P2Y purinoceptor 1 was determined as 39 nM.

The values are drawn from ChEMBL document CHEMBL1132547, “Molecular recognition of modified adenine nucleotides by the P2Y(1)-receptor. 1. A synthetic, biochemical, and NMR approach” (J Med Chem, 1999).
